Measurements as given in ChEMBL document CHEMBL1221233, “4''-O-(omega-Quinolylamino-alkylamino)propionyl derivatives of selected macrolides with the activity against the key erythromycin resistant respiratory pathogens” (2010).
≈ marks a conversion by molar mass, not a printed value.

What was measured:
Format in all cases: functional
Streptococcus pneumoniae [1] = experiment: Antibacterial activity against inducible resistance to macrolide and constitutive resistance to lincosamide Streptococcus pneumoniae 134 GR M by broth microdilution method
Method in brief: (§1)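 MIC by CLSI broth microdilution. In the streptococcal medium, 5% horse serum replaced lysed blood. Compounds were tested as two-fold serial dilutions. Strains were first grown on Columbia agar with 5% sheep blood. The MIC was read as the lowest concentration inhibiting growth.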

Streptococcus pyogenes [2] = experiment: Antibacterial activity against constitutive MLS resistance sStreptococcus pyogenes 166 GR-Micro by broth microdilution method; method in brief: as §1
Streptococcus pyogenes [3] = experiment: Antibacterial activity against efflux-mediated macrolide-resistance Streptococcus pyogenes 2 Finland by broth microdilution method; method in brief: as §1
Staphylococcus aureus [4] = experiment: Antibacterial activity against inducible resistance to macrolide, licosamide and streptogramin Staphylococcus aureus 90256 by broth microdilution method
Method in brief: (§2)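 Staphylococci were grown on Mueller-Hinton agar and then tested by CLSI-guideline broth microdilution against two-fold serial dilutions of compound. The result was recorded as the minimum inhibitory concentration.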

Haemophilus influenzae = experiment: Antibacterial activity against Haemophilus influenzae ATCC 49247 by broth microdilution method
Method in brief: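 MIC by broth microdilution following CLSI guidelines, expressed in units of lg/mL. Twofold dilutions prepared in 96-well plates. H. influenzae grown on Mueller-Hinton chocolate agar before testing.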

Staphylococcus aureus [5] = experiment: Antibacterial activity against efflux-mediated macrolide-resistance Staphylococcus aureus PK1 by broth microdilution method; method in brief: as §2
Streptococcus pneumoniae [6] = experiment: Antibacterial activity against constitutive MLS resistance Streptococcus pneumoniae 58 by broth microdilution method; method in brief: as §1
Streptococcus pneumoniae [7] = experiment: Antibacterial activity against efflux-mediated macrolide-resistance Streptococcus pneumoniae Ci137 by broth microdilution method; method in brief: as §1

Row | Structure (SMILES) | MIC (Streptococcus pneumoniae [1]) [µg/mL] | MIC (Streptococcus pyogenes [2]) [µg/mL] | MIC (Streptococcus pyogenes [3]) [µg/mL] | MIC (Staphylococcus aureus [4]) [µg/mL] | MIC (Haemophilus influenzae) [µg/mL] | MIC (Staphylococcus aureus [5]) [µg/mL] | MIC (Streptococcus pneumoniae [6]) [µg/mL] | MIC (Streptococcus pneumoniae [7]) [µg/mL]
1 | CC[C@H]1OC(=O)[C@H](C)[C@@H](O[C@H]2C[C@@](C)(OC)[C@@H](OC(=O)CCNCCNc3cc4c(cc3F)c(=O)c(C(=O)O)cn4C3CC3)[C@H](C)O2)[C@H](C)[C@@H](O[C@@H]2O[C@H](C)C[C@H](N(C)C)[C@H]2O)[C@](C)(O)C[C@@H](C)C(=O)[C@H](C)[C@@H](O)[C@]1(C)O | 0.25 (≈ 0.229 µM) | 0.5 (≈ 0.457 µM) | ≤ 0.125 | 4 (≈ 3.66 µM) | 8 (≈ 7.32 µM) | 0.5 (≈ 0.457 µM) | ≤ 0.125 | ≤ 0.125
2 | CC[C@H]1OC(=O)[C@H](C)[C@@H](O[C@H]2C[C@@](C)(OC)[C@@H](OC(=O)CCNCCCCNc3cc4c(cc3F)c(=O)c(C(=O)O)cn4C3CC3)[C@H](C)O2)[C@H](C)[C@@H](O[C@@H]2O[C@H](C)C[C@H](N(C)C)[C@H]2O)[C@](C)(O)C[C@@H](C)C(=O)[C@H](C)[C@@H](O)[C@]1(C)O | 2 (≈ 1.78 µM) | 8 (≈ 7.13 µM) | ≤ 0.125 | > 64 | 2 (≈ 1.78 µM) | 2 (≈ 1.78 µM) | 8 (≈ 7.13 µM) | ≤ 0.125
3 | CC[C@H]1OC(=O)[C@H](C)[C@@H](O[C@H]2C[C@@](C)(OC)[C@@H](OC(=O)CCNCCNc3cc4c(=O)c(C(=O)O)cn(C5CC5)c4cc3Cl)[C@H](C)O2)[C@H](C)[C@@H](O[C@@H]2O[C@H](C)C[C@H](N(C)C)[C@H]2O)[C@](C)(O)C[C@@H](C)C(=O)[C@H](C)[C@@H](O)[C@]1(C)O | ≤ 0.125 | ≤ 0.125 | ≤ 0.125 | 4 (≈ 3.6 µM) | 2 (≈ 1.8 µM) | 0.5 (≈ 0.451 µM) | ≤ 0.125 | ≤ 0.125
4 | CC[C@H]1OC(=O)[C@H](C)[C@@H](O[C@H]2C[C@@](C)(OC)[C@@H](OC(=O)CCNCCNc3ccc4c(c3)c(=O)c(C(=O)O)cn4C3CC3)[C@H](C)O2)[C@H](C)[C@@H](O[C@@H]2O[C@H](C)C[C@H](N(C)C)[C@H]2O)[C@](C)(O)C[C@@H](C)C(=O)[C@H](C)[C@@H](O)[C@]1(C)O | ≤ 0.125 | ≤ 0.125 | ≤ 0.125 | 4 (≈ 3.72 µM) | 1 (≈ 0.93 µM) | 8 (≈ 7.44 µM) | ≤ 0.125 | ≤ 0.125
5 | CC[C@H]1OC(=O)[C@H](C)[C@@H](O[C@H]2C[C@@](C)(OC)[C@@H](OC(=O)CCNCCCNc3cc4c(cc3F)c(=O)c(C(=O)O)cn4C3CC3)[C@H](C)O2)[C@H](C)[C@@H](O[C@@H]2O[C@H](C)C[C@H](N(C)C)[C@H]2O)[C@](C)(O)C[C@@H](C)C(=O)[C@H](C)[C@@H](O)[C@]1(C)O | 2 (≈ 1.81 µM) | 2 (≈ 1.81 µM) | ≤ 0.125 | 64 (≈ 57.8 µM) | 8 (≈ 7.22 µM) | 1 (≈ 0.903 µM) | 0.25 (≈ 0.226 µM) | ≤ 0.125
6 | CC[C@H]1OC(=O)[C@H](C)[C@@H](O[C@H]2C[C@@](C)(OC)[C@@H](OC(=O)CCNCCNc3cc4c(=O)c(C(=O)OC)cn(C5CC5)c4cc3Cl)[C@H](C)O2)[C@H](C)[C@@H](O[C@@H]2O[C@H](C)C[C@H](N(C)C)[C@H]2O)[C@](C)(O)C[C@@H](C)C(=O)[C@H](C)[C@@H](O)[C@]1(C)O | ≤ 0.125 | 0.125 (≈ 0.111 µM) | ≤ 0.125 | > 64 | 2 (≈ 1.78 µM) | 16 (≈ 14.2 µM) | ≤ 0.125 | ≤ 0.125
7 | CC[C@H]1OC(=O)[C@H](C)[C@@H](O[C@H]2C[C@@](C)(OC)[C@@H](OC(=O)CCNCCNc3ccc4c(=O)c(C(=O)O)cn(C)c4c3)[C@H](C)O2)[C@H](C)[C@@H](O[C@@H]2O[C@H](C)C[C@H](N(C)C)[C@H]2O)[C@](C)(O)C[C@@H](C)C(=O)[C@H](C)[C@@H](O)[C@]1(C)O | ≤ 0.125 | ≤ 0.125 | 1 (≈ 0.953 µM) | 4 (≈ 3.81 µM) | 8 (≈ 7.62 µM) | 1 (≈ 0.953 µM) | ≤ 0.125 | ≤ 0.125
8 | CC[C@H]1OC(=O)[C@H](C)[C@@H](O[C@H]2C[C@@](C)(OC)[C@@H](OC(=O)CCNCCNc3ccc4c(=O)c(C(=O)O)cn(CC)c4c3)[C@H](C)O2)[C@H](C)[C@@H](O[C@@H]2O[C@H](C)C[C@H](N(C)C)[C@H]2O)[C@](C)(O)C[C@@H](C)C(=O)[C@H](C)[C@@H](O)[C@]1(C)O | ≤ 0.125 | ≤ 0.125 | ≤ 0.125 | 1 (≈ 0.94 µM) | 2 (≈ 1.88 µM) | 0.5 (≈ 0.47 µM) | ≤ 0.125 | ≤ 0.125
